The record followed here is PubChem BioAssay AID2692 (The Scripps Research Institute Molecular Screening Center, 2010).

The source made the active and inactive calls. The rule behind the calls is not given here.

For this assay, the system named is transient receptor potential cation channel subfamily N member 1 (TRPN1/NompC), zebrafish. In words: TRPN1 current increase by agonists – whole-cell patch clamp, HEK293, selectivity assay for TRPML3 selective agonist project, late-stage follow-up (AID 2692). To be noted: at 10 µM. Put shortly: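 Assay system: TRPN1-expressing HEK293 cells / Medium: NaCl bath with 100 µM 2-APB, CsCl/BAPTA pipette / Dosing: compound at 10 µM only / Times: 10 ms steps, holding potential +10 mV / Technique: whole-cell patch clamp, voltage-step series −200 to +100 mV / Measure: capacitance-normalized current (per pF)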
`Cc1ccc(S(=O)(=O)n2nccc2-c2c(-c3ccc(Cl)cc3)noc2C)cc1`: the current density at -80 mV was -0.004 nA/pF (inactive).

For the compound `CCOc1ccc(S(=O)(=O)N2CCCCCC2)c2ccccc12`, the current density at -80 mV was -0.003 nA/pF (inactive).

Regarding `CC1CCN(S(=O)(=O)c2ccc(C(C)C)cc2)CC1`, the current density at -80 mV was -0.003 nA/pF (inactive).
